# Experimental data from ChEMBL document CHEMBL2331228, “Synthesis and insight into the structure-activity relationships of chalcones as antimalarial agents” (J Med Chem, 2013).
# pIC50: −log10 of the molar value. Active and inactive are the calls of the source. No cut-off for these calls is given here.
# How the values were obtained:
# Plasmodium falciparum [1] = experiment: Resistance ratio of IC5O for Plasmodium falciparum K1 to IC50 for Plasmodium falciparum 3D7; type: functional
# In short: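 Ratio of K1 IC50 to 3D7 IC50. Both come from the 72 h SYBR Green I fluorescence assay: seven 2-fold dilutions in duplicate, 0.8% parasitemia, IC50 by logit regression.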
# Plasmodium yoelii [2] = experiment: Antimalarial activity against chloroquine-resistant Plasmodium yoelii N-67 infected in Swiss mouse assessed as reduction in parasitemia at 3 mg/kg/day, im administered for 3 days measured on day 4 relative to control; type: functional; set-up: scale not given: the % may be the effect or the level left; conditions: route intramuscular
# [3] = Cytotoxicity against african green monkey Vero C1008 cells after 72 hrs by MTT assay; type: cell-based; conditions: chlorocebus sabaeus
# In short: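 Vero (C1008) cells were incubated with dilutions of compound for 72 h and read by MTT. CC50 was obtained by nonlinear regression.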
# [4] = Selectivity index, ratio of CC50 for african green monkey Vero C1008 cells to IC50 for Plasmodium falciparum K1; type: functional
# In short: (§1)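 SI = CC50 (Vero, 72 h MTT) / IC50. IC50 comes from a 72 h SYBR Green I fluorescence assay: seven 2-fold dilutions in duplicate, 2% cell suspension at 0.8% parasitemia, and Logit regression of the dose-response.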
# Plasmodium yoelii [5] = experiment: Antimalarial activity against chloroquine-resistant Plasmodium yoelii N-67 infected in Swiss mouse assessed as mean survival time at 3 mg/kg/day, im administered for 3 days (reference value: 9.20 +/- 0.44 days); type: functional; conditions: route intramuscular
# [6] = Selectivity index, ratio of CC50 for african green monkey Vero C1008 cells to IC50 for Plasmodium falciparum 3D7; type: functional; in short: as §1
# Plasmodium falciparum [7] = experiment: Antimalarial activity against schizont stage of chloroquine-sensitive Plasmodium falciparum 3D7 after 72 hrs by SYBR Green I-based fluorescence assay; type: functional, organism-based; conditions: 3D7, 72 h
# In short: (§2)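 Parasites cultured in RPMI with 10% FBS, gentamycin and Fungizone (pH 7.2) at 37 °C in CO2. Compounds from DMSO stock (5 mg/mL). Seven 2-fold serial dilutions, duplicate wells. Cells added at 2% hematocrit, 0.8% parasitemia; uninfected-cell wells kept as background. After 72 h, lysis buffer with SYBR Green I, 1 h at 37 °C, fluorescence read. IC50 by logit regression of dose-response.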
# Plasmodium yoelii [8] = experiment: Antimalarial activity against chloroquine-resistant Plasmodium yoelii N-67 infected in Swiss mouse assessed as reduction in parasitemia at 20 mg/kg/day, po administered for 3 days measured on day 4 relative to control; type: functional; set-up: scale not given: the % may be the effect or the level left
# Plasmodium yoelii [9] = experiment: Antimalarial activity against chloroquine-resistant Plasmodium yoelii N-67 infected in Swiss mouse assessed as mean survival time at 20 mg/kg/day, po administered for 3 days (reference value: 9.20 +/- 0.44 days); type: functional
# Plasmodium falciparum [10] = experiment: Antimalarial activity against schizont stage of chloroquine-sensitive Plasmodium falciparum 3D7 assessed as reduction in parasitemia at 10 ug/ml after more than 40 hrs by Giemsa staining-based light microscopy; type: functional; set-up: scale not given: the % may be the effect or the level left
# In short: (§3)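 Ring stages (5% D-sorbitol synchronized) of 3D7 were grown in RPMI with 10% FBS, gentamycin and Fungizone at 37 °C under CO2. They were exposed in duplicate to compound (DMSO stock, 5 mg/mL) at 2, 10 and 50 μg/mL, with 3% cell suspension and 1% parasitized cells, for >40 h. Giemsa-stained thin smears were counted for schizonts. MIC is the lowest concentration giving 100% inhibition of schizont maturation.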
# Plasmodium falciparum [11] = experiment: Antimalarial activity against schizont stage of chloroquine-sensitive Plasmodium falciparum 3D7 after more than 40 hrs by Giemsa staining-based light microscopic analysis; type: functional; conditions: 3D7, 40 h; in short: as §3
# Plasmodium falciparum [12] = experiment: Antimalarial activity against chloroquine-resistant Plasmodium falciparum K1 after 72 hrs by SYBR Green I-based fluorescence assay; type: functional, organism-based; conditions: K1, 72 h; in short: as §2
# Plasmodium yoelii [13] = experiment: Antimalarial activity against chloroquine-resistant Plasmodium yoelii N-67 infected in Swiss mouse assessed as reduction in parasitemia at 50 mg/kg/day, ip administered for 3 days measured on day 4 relative to control; type: functional; set-up: scale not given: the % may be the effect or the level left; conditions: route intraperitoneal
# Plasmodium falciparum [14] = experiment: Inhibition of Plasmodium falciparum recombinant Falcipain-3 using Z-LR-AMC as substrate at low concentration after 30 mins by microplate reader analysis
# Plasmodium yoelii [15] = experiment: Antimalarial activity against chloroquine-resistant Plasmodium yoelii N-67 infected in Swiss mouse assessed as mean survival time of host at 50 mg/kg/day, ip administered for 3 days (reference value: 9.20 +/- 0.44 days); type: functional; conditions: route intraperitoneal
# [16] = Inhibition of Plasmodium falciparum recombinant Falcipain-2 using Z-LR-AMC as substrate after 30 mins by microplate reader analysis
# Plasmodium falciparum [17] = experiment: Activation of Plasmodium falciparum recombinant Falcipain-3 using Z-LR-AMC as substrate at high concentration after 30 mins by microplate reader analysis
# Plasmodium falciparum [18] = experiment: Antimalarial activity against schizont stage of chloroquine-sensitive Plasmodium falciparum 3D7 assessed as reduction in parasitemia at 2 to 10 ug/ml after more than 40 hrs by Giemsa staining-based light microscopy; type: functional; set-up: scale not given: the % may be the effect or the level left; in short: as §3
# Plasmodium falciparum [19] = experiment: Antimalarial activity against Plasmodium falciparum; type: functional
# [20] = Elimination half life in Sprague-Dawley rat at 50 mg/kg, po by LC-MS/MS analysis; type: ADME, organism-based; set-up: dose 50 mg/kg, route oral; conditions: in vivo, read-out: beta t1/2 (converted)
# In short: (§4)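 Male Sprague-Dawley rats (n = 5, 220−240 g), single oral dose 50 mg/kg. Plasma stored at −70 °C, processed by acetonitrile protein precipitation, and analysed by LC-MS/MS with QC samples among calibrators.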
# [21] = Cmax in Sprague-Dawley rat at 50 mg/kg, po by LC-MS/MS analysis; type: ADME, organism-based; set-up: dose 50 mg/kg, route oral; conditions: in vivo; in short: as §4
# [22] = AUC (0 to t) in Sprague-Dawley rat at 50 mg/kg, po by LC-MS/MS analysis; type: ADME, organism-based; set-up: dose 50 mg/kg, route oral; conditions: plasma; in short: as §4
# [23] = Apparent oral volume of distribution in Sprague-Dawley rat at 50 mg/kg by LC-MS/MS analysis; type: ADME, organism-based; set-up: dose 50 mg/kg, route oral; conditions: in vivo; in short: as §4
# [24] = Mean residence time in Sprague-Dawley rat at 50 mg/kg, po by LC-MS/MS analysis; type: ADME, organism-based; set-up: dose 50 mg/kg, route oral; conditions: in vivo; in short: as §4
# [25] = Apparent oral clearance in Sprague-Dawley rat at 50 mg/kg by LC-MS/MS analysis; type: ADME, organism-based; set-up: dose 50 mg/kg, route oral; conditions: in vivo; in short: as §4
# Plasmodium yoelii [26] = experiment: Antimalarial activity against chloroquine-resistant Plasmodium yoelii N-67 infected in Swiss mouse assessed as reduction in parasitemia at 50 mg/kg/day, po administered for 3 days measured on day 4 relative to control; type: functional; set-up: scale not given: the % may be the effect or the level left
# Plasmodium yoelii [27] = experiment: Antimalarial activity against chloroquine-resistant Plasmodium yoelii N-67 infected in Swiss mouse assessed as mean survival time at 50 mg/kg/day, po administered for 3 days (reference value: 9.20 +/- 0.44 days); type: functional
# [28] = Tmax in Sprague-Dawley rat at 50 mg/kg, po by LC-MS/MS analysis; type: ADME, organism-based; set-up: dose 50 mg/kg, route oral; conditions: in vivo; in short: as §4
structure (smiles),measurement,setting,value
CCO[C@H]1O[C@@H]2O[C@@]3(C)CC[C@H]4[C@H](C)CC[C@@H]([C@H]1C)[C@@]24OO3 [ARTEMOTIL],Ratio IC50,Plasmodium falciparum [1],0.79
same,Activity,Plasmodium yoelii [2],100%
same,CC50 at 72 h,[3],136000 nM
same,Ratio CC50/IC50,[4],124857
same,MST,Plasmodium yoelii [5],>28 days
same,Ratio CC50/IC50,[6],98720
same,pIC50,Plasmodium falciparum [7],8.86
CCN(CC)CCCC(C)Nc1ccnc2cc(Cl)ccc12 (centres undefined) [CHLOROQUINE],Activity,Plasmodium yoelii [8],99%
same,MST,Plasmodium yoelii [9],>28 days
CC1(C)CCc2cc(C(=O)/C=C/c3ccc(Cl)c(Cl)c3)c(O)cc2O1,Activity,Plasmodium falciparum [10],<100%
same,MIC,Plasmodium falciparum [11],> 26.6 µM
CC(C)=CCCC1(C)C=Cc2c(ccc(C(=O)/C=C/c3ccc(O)c(C=O)c3)c2O)O1 (centres undefined),Ratio IC50,Plasmodium falciparum [1],8.7
same,pIC50,Plasmodium falciparum [12],5.96
same,Activity,Plasmodium yoelii [13],89%
same,CC50 at 72 h,[3],9900 nM
same,inhibition,Plasmodium falciparum [14],Active
same,Ratio CC50/IC50,[4],9
same,MST,Plasmodium yoelii [15],12.33 days
same,pIC50,[16],5.26
same,Activity,Plasmodium falciparum [17],Active
same,Ratio CC50/IC50,[6],79
same,MIC,Plasmodium falciparum [11],0.59 µM
same,pIC50,Plasmodium falciparum [7],6.90
CC(C)CCC[C@H](C)CCC[C@H](C)CCCC1(C)CCc2cc(C(=O)/C=C/c3cccnc3)c(O)cc2O1 (some centres undefined),Activity,Plasmodium falciparum [18],<100%
same,MIC,Plasmodium falciparum [11],> 19.3 µM
CC(C)=CCCC1(C)C=Cc2c(O)c(C(=O)/C=C/c3cc(C=O)ccc3O)cc(CC=C(C)C)c2O1 (centres undefined),Ratio IC50,Plasmodium falciparum [1],5
same,pIC50,Plasmodium falciparum [12],6.44
same,Activity,Plasmodium yoelii [13],71%
same,CC50 at 72 h,[3],88600 nM
same,Ratio CC50/IC50,[4],242
same,MST,Plasmodium yoelii [15],12.6 days
same,Ratio CC50/IC50,[6],1210
same,MIC,Plasmodium falciparum [11],0.25 µM
same,pIC50,Plasmodium falciparum [7],7.14
CC(C)=CCCC1(C)C=Cc2ccc(O)c(C(=O)/C=C/c3ccc(O)c(C=O)c3)c2O1 (centres undefined),Ratio IC50,Plasmodium falciparum [1],0.9
same,pIC50,Plasmodium falciparum [12],7.07
same,Activity,Plasmodium yoelii [13],88%
same,CC50 at 72 h,[3],31700 nM
same,Ratio CC50/IC50,[4],376
same,MST,Plasmodium yoelii [15],16.75 days
same,Ratio CC50/IC50,[6],334
same,MIC,Plasmodium falciparum [11],0.39 µM
same,pIC50,Plasmodium falciparum [7],7.02
CN(C)c1ccc(/C=C/C(=O)c2ccc3c(c2O)CCC(C)(C)O3)cc1,Activity,Plasmodium falciparum [10],<100%
same,MIC,Plasmodium falciparum [11],> 28.5 µM
CC1(C)CCc2cc(C(=O)/C=C/c3ccc([N+](=O)[O-])cc3)c(O)cc2O1,Activity,Plasmodium falciparum [10],<100%
same,MIC,Plasmodium falciparum [11],> 28.3 µM
CC(C)=CCc1cc(C(=O)/C=C/c2ccc(O)cc2)c(O)c(CC=C(C)C)c1O [MEDICAGENIN],MIC,Plasmodium falciparum [19],5.1 µM
same,MIC,Plasmodium falciparum [11],5.1 µM
CC(C)=CCCC1(C)C=Cc2ccc(O)c(C(=O)/C=C/c3cc(C=O)ccc3O)c2O1 (centres undefined),pIC50,Plasmodium falciparum [12],< 5.92
same,Activity,Plasmodium yoelii [13],87%
same,CC50 at 72 h,[3],103000 nM
same,inhibition,Plasmodium falciparum [14],inactive
same,MST,Plasmodium yoelii [15],18.4 days
same,pIC50,[16],5.34
same,Activity,Plasmodium falciparum [17],Active
same,Ratio CC50/IC50,[6],1173
same,MIC,Plasmodium falciparum [11],0.31 µM
same,pIC50,Plasmodium falciparum [7],7.06
CC(C)CCC[C@H](C)CCC[C@H](C)CCCC1(C)CCc2cc(C(=O)/C=C/c3ccccn3)c(O)cc2O1 (some centres undefined),Activity,Plasmodium falciparum [18],<100%
same,MIC,Plasmodium falciparum [11],> 19.3 µM
CC1(C)CCc2cc(C(=O)/C=C/c3cccc([N+](=O)[O-])c3)c(O)cc2O1,Activity,Plasmodium falciparum [10],<100%
same,MIC,Plasmodium falciparum [11],> 28.2 µM
CC(C)=CCC1=C/C(=C(O)\C=C\c2ccc(O)cc2)C(=O)C(CC=C(C)C)(CC=C(C)C)C1=O [MUNCHIWARIN],MIC,Plasmodium falciparum [19],4.34 µM
CC1(C)CCc2cc(C(=O)/C=C/c3ccc(F)c(F)c3)c(O)cc2O1,Activity,Plasmodium falciparum [10],<100%
same,MIC,Plasmodium falciparum [11],> 29.1 µM
CC(C)=CCCC1(C)C=Cc2c(ccc(C(=O)/C=C/c3cc(C=O)ccc3O)c2O)O1 (centres undefined),Ratio IC50,Plasmodium falciparum [1],2.6
same,pIC50,Plasmodium falciparum [12],6.03
same,Activity,Plasmodium yoelii [13],98%
same,CC50 at 72 h,[3],22200 nM
same,half-life,[20],2.32 h
same,inhibition,Plasmodium falciparum [14],inactive
same,Ratio CC50/IC50,[4],23.7
same,Cmax,[21],78.3 ng/mL
same,MST,Plasmodium yoelii [15],17.4 days
same,AUC(0-t),[22],389 ng·h/mL
same,pIC50,[16],4.87
same,Vd/F,[23],433 L/kg
same,Activity,Plasmodium falciparum [17],Active
same,MRT,[24],3.89 h
same,Ratio CC50/IC50,[6],64
same,CL/F,[25],2140 mL/min/kg
same,Activity,Plasmodium yoelii [26],23%
same,MST,Plasmodium yoelii [27],9.2 days
same,MIC,Plasmodium falciparum [11],1.19 µM
same,Tmax,[28],3 h
same,pIC50,Plasmodium falciparum [7],6.46
CC1(C)CCc2cc(C(=O)/C=C/c3ccccn3)c(O)cc2O1,Activity,Plasmodium falciparum [18],<100%
same,MIC,Plasmodium falciparum [11],> 32.4 µM
